ChEMBL document CHEMBL1141491, “Design, synthesis, and evaluation of novel ethambutol analogues” (2008)
In brackets after ≈: the same amount, converted by molar mass.

These molecules were tested on Mycobacterium tuberculosis (assay: Antituberculosis activity against Mycobacterium tuberculosis H37Rv by microbroth dilution method).
Assay type: functional
Outline: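 M. tuberculosis H37Rv grown in Middlebrook 7H9 with 10% ADC to OD600 0.4–0.6, then diluted in 7H9 to OD600 0.01. This inoculum was added to 2-fold serial dilutions of compound and incubated 37 °C for 7 days. MIC90 was read visually as the concentration inhibiting 90% of growth.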

| Compound | MIC90 [mg/L] |
| --- | --- |
| CC[C@@H](CO)NCCN[C@@](C)(CC)CO | 3.12 (≈ 14.3 µM) |
| CC[C@@H](CO)NCCNC1(CO)CCCC1.Cl.Cl | 1.6 |
| CC[C@@H](CO)NCCNC(CO)CO.Cl.Cl | 3.12 |
| C=CC[C@@](C)(CO)NCCN[C@@H](CC)CO.Cl.Cl | 6.25 |
| Cl.Cl.OCC1(NCCNC2(CO)CCCC2)CCCC1 | 3.12 |
| CC[C@@H](CO)NCCNC(C)(C)CO.Cl.Cl | 1.6 |
| CC[C@@H](CO)NCCN[C@H](CO)c1ccccc1.Cl.Cl | 50 |
| CC(C)(CO)NCCNC(C)(C)CO.Cl.Cl | 6.25 |
| C=CC[C@@H](CO)NCCN[C@@H](CC)CO.Cl.Cl | 25 |
| Br.Br.CC[C@@H](CO)NCCN[C@@H](CC)CO [ETHAMBUTOL HYDROBROMIDE] | 0.8 |
